Compound activity deposited in PubChem by several laboratories.
Rows were chosen to be rich in hits. Some 1.8% of all compounds tested hit in one or more screens of this group.
PG9 binder = binds the HIV-1 gp120 antibody PG9; TR-FRET gp120-PG9 antibody binding; inhibition, % at 6.7 µM; actives 0.43% (n = 360,000); AID 624416; in the data active means inhibition above about 8.5%
NR2E3 ag-1 = NR2E3 (human) agonism | GST-NR2E3/biotin-RetCOR TR-FRET, 1536-well | inhibition of corepressor binding, % at 4.78 µM | actives 0.12% (n = 320,000) | AID 2300;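 active means percent inhibition above the cutoff of mean plus 3 SD of all tested compounds, set per screening campaign, cut at about 20% in these data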;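 further: 0% = DMSO wells and 100% = biotin wells as full block of FRET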
Target sequence (Q9Y5X4 whole entry, looked up): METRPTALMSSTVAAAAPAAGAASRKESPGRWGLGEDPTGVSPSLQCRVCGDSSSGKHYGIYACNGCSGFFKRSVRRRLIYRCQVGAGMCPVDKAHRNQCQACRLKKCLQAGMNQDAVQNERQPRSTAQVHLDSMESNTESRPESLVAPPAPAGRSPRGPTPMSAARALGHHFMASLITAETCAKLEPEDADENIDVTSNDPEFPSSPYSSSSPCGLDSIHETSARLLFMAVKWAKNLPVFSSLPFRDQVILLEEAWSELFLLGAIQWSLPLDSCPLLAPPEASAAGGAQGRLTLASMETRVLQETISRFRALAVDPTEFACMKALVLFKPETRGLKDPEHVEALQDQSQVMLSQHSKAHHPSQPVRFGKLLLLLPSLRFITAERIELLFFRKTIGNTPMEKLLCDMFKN
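Test system: GST-NR2E3 and biotin-RetCOR proteins | Quantity: 1.35 nM GST-tagged NR2E3 final | Medium: Tris pH 7.5 | Also added: 7 nM biotin-RetCOR | Dosing: Compound at 4.8 µM, single dose | Timing: 5 h at 4 °C | Detection: Time-resolved FRET | Read-out basis: Percent inhibition | Benchmarks: Biotin wells as high control, 0.6% DMSO wells as low control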
GalR3 antag = blocks the human galanin receptor 3; O60755; HEK293 GalR3-CNG cAMP membrane potential fluorescence; galR3 body fused to GalR1 C-terminus; inhibition, % at 3 µM; actives 0.44% (n = 360,000);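 active means inhibition above the screen-wide average plus 3 SD, cut at about 13% in these data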;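 further: forskolin and galanin both at EC90 stimulate the cells; cAMP rise reported by CNG channel membrane potential dye signal; 0% = forskolin plus galanin with DMSO and 100% = forskolin alone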
Target sequence (O60755 1-299 limits assumed): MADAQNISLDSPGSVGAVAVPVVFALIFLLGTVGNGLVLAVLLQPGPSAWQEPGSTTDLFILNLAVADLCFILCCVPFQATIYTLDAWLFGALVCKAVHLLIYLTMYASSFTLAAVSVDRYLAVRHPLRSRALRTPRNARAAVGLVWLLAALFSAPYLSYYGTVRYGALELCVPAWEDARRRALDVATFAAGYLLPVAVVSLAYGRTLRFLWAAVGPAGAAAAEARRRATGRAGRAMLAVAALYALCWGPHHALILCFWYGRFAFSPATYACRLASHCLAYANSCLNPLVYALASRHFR
NR1D1 modulator = modulates human Rev-erb alpha binding to DNA. actives 0.79% (n = 370,000). P20393. Rev-erbα–FITC-DNA binding, fluorescence polarization, 90 min. activity, % at 10 µM;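 active means activity above about 14%, limit read from the data; passing the limit was not always enough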;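 further: 0% = DMSO wells with 35 nM protein and 100% = DMSO wells with 750 nM protein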
NR2E3 ag-2 = agonists of human NR2E3 nuclear receptor | Q9Y5X4 | CHO-S Gal4-NCOR/VP16-NR2E3 two-hybrid, luciferase | inhibition of corepressor binding, % at 3.98 µM | actives 0.35% (n = 360,000);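 active means inhibition above the mean of all tested compounds plus 3 SD, cut at about 70% in these data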;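 further: 0% = DMSO with NR2E3 transfected cells and 100% = cells lacking NR2E3 construct; higher means lower luciferase signal from less NR2E3 corepressor binding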
NR1D1 mod conf = confirmation of modulators of human Rev-erb alpha DNA binding; shares compounds with NR1D1 modulator; activation, % at 25 µM; Rev-erb alpha FITC-DNA binding, fluorescence polarization, 90 min; actives 61% (n = 3,000);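 active means activation at or above a set limit, or at least 3 SD above the negative control mean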;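 further: 0% = 35 nM protein with DMSO and 100% = 750 nM protein high control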
RORg DNA counter = counter-screen for Rev-erb alpha modulators: RORgamma DNA binding | shares compounds with NR1D1 modulator | purified RORgamma protein-FITC-DNA binding, fluorescence polarization | IC50, µM | actives 8% (n = 910) | AID 1259320;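 active means Compounds whose fitted half-maximal concentration for disrupting protein-DNA binding is below 10 micromolar; the record names Rev-erb in its text, so the target is in doubt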
Numbers without * were called inactive.

What do the screens show for `COc1ccc(C2C(C#N)=C(C)NC3=C2C(=O)c2ccccc23)cc1` (stereo unspecified)?
PG9 binder: -0.7; NR2E3 ag-1: 2.6; GalR3 antag: -2.1; NR1D1 modulator: 81.2*; NR2E3 ag-2: -12.3; NR1D1 mod conf: 53.6*; RORg DNA counter: >40

Results for C#CC1c2ccccc2CCN1CC=C (stereo unspecified) ?
PG9 binder: 0.9; GalR3 antag: -7.8; NR1D1 modulator: 12.1

Results for CCc1ccc(N2C(=O)C[C@@](C#N)(C(=O)OC)[C@H]2c2ccccc2)cc1 ?
NR1D1 modulator: -3.4

How did COc1ccc(-n2c(SCC(=O)C(C)(C)C)nc3ccsc3c2=O)cc1 do in these assays?
PG9 binder: 3.2; NR2E3 ag-1: -0.6; GalR3 antag: -3.0; NR1D1 modulator: 20.8*; NR2E3 ag-2: -0.1; NR1D1 mod conf: 19.9*

Results for CC(=O)N1c2ccc(S(=O)(=O)N3CCOCC3)cc2CC1C (stereo unspecified) ?
PG9 binder: 0.1; NR2E3 ag-1: -1.7; GalR3 antag: -7.4; NR1D1 modulator: 1.7; NR2E3 ag-2: -0.1

What do the screens show for `Cc1ccc2nc(N)[nH]c(=O)c2c1Sc1ccncc1`?
NR1D1 modulator: 4.8

What do the screens show for `COc1ccc2c(c1)N[C@@](CCNC=O)(c1[nH]c3ccccc3c1CCNC=O)C2=O`?
NR1D1 modulator: -5.6

Results for O=C(CSc1nc(-c2ccco2)cc(C(F)(F)F)n1)N1CCCc2ccccc21 ?
PG9 binder: -0.4; NR2E3 ag-1: 2.0; GalR3 antag: -3.3; NR1D1 modulator: 24.7*; NR2E3 ag-2: 10.5; NR1D1 mod conf: 14.1

Results for Oc1c(Cl)cc(Cl)c(Cl)c1CN1CCOCC1 ?
PG9 binder: -0.8; GalR3 antag: 0.9; NR1D1 modulator: 5.0; NR2E3 ag-2: -19.1

How did CCOC(=O)CNC(=O)c1cc(-c2ccccn2)nc2c(C)c(Cl)ccc12 do in these assays?
PG9 binder: 3.5; NR2E3 ag-1: 0.8; GalR3 antag: -1.1; NR1D1 modulator: 18.6*; NR2E3 ag-2: -20.2; NR1D1 mod conf: 21.5*

How did COc1ccc(OCC(=O)Nc2cccc(-c3nc4ccccc4o3)c2)cc1 do in these assays?
PG9 binder: 5.7; NR2E3 ag-1: -0.6; GalR3 antag: 2.1; NR1D1 modulator: 26.4*; NR2E3 ag-2: -127.6; NR1D1 mod conf: 15.8

How did COc1ccc2nc(SCC(=O)Nc3cc(C)on3)c(C#N)cc2c1 do in these assays?
PG9 binder: -4.8; NR2E3 ag-1: 0.2; GalR3 antag: -10.6; NR1D1 modulator: 60.9*; NR2E3 ag-2: -21.0; NR1D1 mod conf: 27.4*

Results for CCOC(=O)c1cc(-c2ccccc2)sc1NC(=S)Nc1cccc(C)n1 ?
PG9 binder: 1.9; NR2E3 ag-1: -4.3; GalR3 antag: -3.1; NR1D1 modulator: 26.1*; NR2E3 ag-2: -2.7; NR1D1 mod conf: 0.7

How did FC(F)(F)c1cccc(N2CCN(C3=Nc4ccccc4Sc4ccccc43)CC2)c1 do in these assays?
NR1D1 modulator: 3.9

How did COc1cc2ncnc(NCc3ccccc3)c2cc1OC do in these assays?
PG9 binder: -0.8; NR2E3 ag-1: 0.1; GalR3 antag: 1.5; NR1D1 modulator: 2.7; NR2E3 ag-2: -7.9

What do the screens show for `Cc1nc(SCC(=O)NC2CCCC2)c2oc3ccccc3c2n1`?
PG9 binder: -2.8; GalR3 antag: -0.8; NR1D1 modulator: 35.2*; NR2E3 ag-2: -18.1; NR1D1 mod conf: 652.5*; RORg DNA counter: >40

How did O=C(NC[C@@H]1CCCO1)c1cccc2c1C(=O)c1ccc(N3CCOCC3)cc1S2(=O)=O do in these assays?
PG9 binder: -0.5; GalR3 antag: -2.1; NR1D1 modulator: -2.1; NR2E3 ag-2: -11.0

What do the screens show for `C[C@H]1C2CC(OC(=O)Nc3ccc4c(c3)OCO4)C(C2)[C@H]2CCCCN21` (stereo partly specified)?
NR1D1 modulator: 1.6

How did COc1cc(/C=N/NC(=O)CC2(C)OCCO2)cc(Br)c1O do in these assays?
PG9 binder: -8.8; NR2E3 ag-1: -1.3; GalR3 antag: -4.0; NR1D1 modulator: 71.2*; NR2E3 ag-2: -40.6; NR1D1 mod conf: -4.5

How did N#Cc1c(-c2ccccc2)oc(=O)c2ccccc12 do in these assays?
PG9 binder: -0.1; NR2E3 ag-1: 3.6; GalR3 antag: -9.2; NR1D1 modulator: 20.2*; NR2E3 ag-2: -16.5; NR1D1 mod conf: -2.1

What do the screens show for `CCCC1CCC2(CC1)CCC2OC(=S)Nc1ccccc1C(F)(F)F` (stereo unspecified)?
NR1D1 modulator: 5.7

What do the screens show for `Cc1nn(-c2ccccc2)c(C)c1NC(=O)COC(=O)c1cc(Br)ccc1O`?
PG9 binder: -0.7; NR2E3 ag-1: 1.6; GalR3 antag: -4.0; NR1D1 modulator: 31.3*; NR2E3 ag-2: -21.2; NR1D1 mod conf: 13.1

Results for Cc1ccc(C(=O)C2=C(O)C(=O)N(c3ncccn3)C2c2ccc(Br)cc2)o1 (stereo unspecified) ?
NR2E3 ag-1: 0.4

Results for O=C(c1ccc(Cl)cc1)c1cnc(Nc2ccccc2Cl)s1 ?
PG9 binder: 6.4; NR2E3 ag-1: 4.8; GalR3 antag: -6.3; NR1D1 modulator: 34.9*; NR2E3 ag-2: -77.8; NR1D1 mod conf: 12.0

What do the screens show for `N#C/C(=C/c1ccc(N2CCCCC2)o1)C(=O)Nc1ccc2ccccc2c1`?
PG9 binder: -1.2; GalR3 antag: -2.9; NR1D1 modulator: 67.2*; NR2E3 ag-2: -41.5; NR1D1 mod conf: 24.9*

What do the screens show for `CC(C)(C)N(Cc1cn(CC2CCCCC2)nn1)S(=O)(=O)c1ccc(F)cc1Br`?
NR1D1 modulator: -6.1

What do the screens show for `Nc1ccc(-c2c3ccc(=O)cc-3oc3cc(O)ccc23)cc1C(=O)O`?
PG9 binder: -6.4; NR2E3 ag-1: -1.6; GalR3 antag: -10.0; NR1D1 modulator: 187.2*; NR2E3 ag-2: -43.6; NR1D1 mod conf: 240.4*; RORg DNA counter: >40

What do the screens show for `COc1cccc(-c2nc(CS(=O)(=O)CC(=O)NCc3ccc(Cl)cc3)c(C)o2)c1`?
PG9 binder: 2.5; NR2E3 ag-1: -2.8; NR1D1 modulator: 28.7*; NR2E3 ag-2: -21.9; NR1D1 mod conf: 31.5*; RORg DNA counter: >40
